# Experimental data pooled from the literature.
# Target: 3-phosphoinositide-dependent protein kinase 1 (PDPK1, Homo sapiens, UniProt O15530)
# Sequence (O15530 1-556, as in one of the studies): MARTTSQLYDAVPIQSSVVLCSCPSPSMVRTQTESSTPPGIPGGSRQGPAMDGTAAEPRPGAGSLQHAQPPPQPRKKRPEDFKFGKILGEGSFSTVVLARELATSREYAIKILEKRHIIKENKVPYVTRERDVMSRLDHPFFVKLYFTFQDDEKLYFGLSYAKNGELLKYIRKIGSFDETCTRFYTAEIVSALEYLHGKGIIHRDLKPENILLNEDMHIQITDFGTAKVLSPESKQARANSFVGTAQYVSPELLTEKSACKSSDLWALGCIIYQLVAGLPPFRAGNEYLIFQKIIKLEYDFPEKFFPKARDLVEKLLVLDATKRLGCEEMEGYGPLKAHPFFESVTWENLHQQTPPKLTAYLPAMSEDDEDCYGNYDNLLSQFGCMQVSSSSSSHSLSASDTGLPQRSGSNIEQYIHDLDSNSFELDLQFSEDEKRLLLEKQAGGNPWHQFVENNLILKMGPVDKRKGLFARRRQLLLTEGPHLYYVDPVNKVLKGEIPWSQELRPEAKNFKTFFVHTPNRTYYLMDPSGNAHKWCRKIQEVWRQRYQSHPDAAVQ
SMILES,assay,setting,remaining binding
CN1CC[C@H](c2c(O)cc(O)c3c(=O)cc(-c4ccccc4Cl)oc23)[C@H](O)C1,"cell-free assay, competition with immobilised ligand",0.1 µM,100%
NS(=O)(=O)c1cc(NC(=O)C2(c3ccccc3Cl)CC2)ccc1Oc1cccc(Cl)c1,"cell-free assay, competition with immobilised ligand",1 µM,85%
O=C(NCC1CCOCC1)c1n[nH]cc1NC(=O)c1c(F)cccc1F,"binding, competition with immobilised ligand",1 µM,100%
COc1ccc2c(c1)O[C@@H](c1ccc(OC)c(OC)c1)C[C@H]2NC(=O)C1(c2ccc3c(c2)OC(F)(F)O3)CC1,"cell-free assay, competition with immobilised ligand",1 µM,100%
COc1ccnn2ncc(-c3ccnc(N(C)C)n3)c12,binding,1 µM,100%
COc1cnc(Nc2cccc(S(N)(=O)=O)c2)nc1N1CCN(c2ccccc2)C(=O)C1,"binding, competition with immobilised ligand",1 µM,100%
CCN(CC)Cc1cc(Nc2ccnc3cc(Cl)ccc23)ccc1O,"cell-free assay, competition with immobilised ligand",0.1 µM,100%
O=C(NCCCN1CCOCC1)c1ccc(Nc2nccc(-c3cc4ccccc4s3)n2)cc1,"binding, competition with immobilised ligand",1 µM,99%
C[C@H]1CCN(c2nccc(-c3cnn4ncccc34)n2)C1,binding,1 µM,100%
O=C(NCCCN1CCOCC1)c1ccc(Nc2ncc(Cl)c(-c3ccc(Cl)s3)n2)cc1,"binding, competition with immobilised ligand",1 µM,100%
CC1CCCN1c1nccc(-c2cnn3ncccc23)n1 (stereo not shown),binding,1 µM,89%
CCN(CC)CCNC(=O)c1c(C)[nH]c(/C=C2\C(=O)Nc3ccc(F)cc32)c1C,"cell-free assay, competition with immobilised ligand",0.1 µM,100%
FC(F)(F)Oc1cccc(-c2cnc3ccc(-c4ccncc4)nn23)c1,"cell-free assay, competition with immobilised ligand",5 µM,90%
CN(C)c1nccc(-c2cnc3ncccn23)n1,binding,1 µM,100%
Cc1ccc(NC(=O)c2ccc(CN3CCN(C)CC3)cc2)cc1Nc1nccc(-c2cccnc2)n1,"cell-free assay, competition with immobilised ligand",0.1 µM,100%
CNC(=O)[C@@H]1CC[C@@H](n2c(-c3ccc4cnccc4c3)nc3ccc(C(=O)NCc4cccc(C(N)=O)c4)cc32)C1,"binding, competition with immobilised ligand",1 µM,51%
c1cnn2ncc(-c3ccnc(N4CCC45COC5)n3)c2c1,binding,1 µM,98%
Cc1c(C(=O)O)cc(-c2ccc(C3CCNCC3)cc2)c2ccc(-c3ccc(C(F)(F)F)cc3)cc12,"binding, competition with immobilised ligand",1 µM,100%
N#Cc1ccccc1CSc1nnc2c(n1)[nH]c1ccccc12,"binding, competition with immobilised ligand",10 µM,91%
COc1ncc2cc3ccccc3nc2c1C#N,"cell-free assay, competition with immobilised ligand",5 µM,88%
Cc1cnn2ncc(-c3ccnc(N(C)C)n3)c2c1,binding,1 µM,100%
O=C(NC[C@@H]1[C@H]2CN(C(=O)OCc3cc(C(F)(F)F)cc(C(F)(F)F)c3)C[C@@H]12)c1ccc2[nH]nnc2c1,"cell-free assay, competition with immobilised ligand",1 µM,96%
COc1cc2ncnc(Nc3ccc(F)c(Cl)c3)c2cc1OCCCN1CCOCC1,"cell-free assay, competition with immobilised ligand",0.1 µM,100%
C[C@@H]1CN(c2ccc3ncc(-c4ccc5[nH]nc(C6CC6)c5c4)n3n2)C[C@H](C)O1,"binding, competition with immobilised ligand",0.5 µM,100%
N[C@H]1CCN(c2nccc(-c3cnn4ncccc34)n2)C1,binding,1 µM,97%
CN(C)C(=O)Cn1cc(-c2nc([C@@](C)(c3ccc(-c4cnc(N)nc4)cc3)C3CC3)no2)cn1,"cell-free assay, competition with immobilised ligand",1 µM,99%
CS(=O)(=O)CCNCc1ccc(-c2ccc3ncnc(Nc4ccc(OCc5cccc(F)c5)c(Cl)c4)c3c2)o1,"cell-free assay, competition with immobilised ligand",10 µM,100%
O=C(Nc1cccnn1)N1CC(C/C=C/c2cncc(Oc3ccc(C(F)(F)F)cn3)n2)C1,"cell-free assay, competition with immobilised ligand",1 µM,97%
Cc1nc(Nc2ncc(C(=O)Nc3c(C)cccc3Cl)s2)cc(N2CCN(CCO)CC2)n1,"cell-free assay, competition with immobilised ligand",0.1 µM,100%
c1cncc(-c2cccc(Nc3nccc(NC4CCCCC4)n3)c2)c1,"binding, competition with immobilised ligand",10 µM,100%
C[C@@]1(Cc2ccc(C#N)cc2)C(=O)N(c2cc(Cl)cc(Cl)c2)c2ncc(C(=O)NC3(c4nc(C5CCC5)no4)CC3)n21,"cell-free assay, competition with immobilised ligand",1 µM,100%
Cc1c(-c2ccccc2)oc2c(C(=O)OCCN3CCCCC3)cccc2c1=O,"cell-free assay, competition with immobilised ligand",0.1 µM,100%
C[C@H](c1ccc(F)cc1)N(Cc1cccc(C(=O)O)c1)C(=O)c1cnc2ccccc2c1,"cell-free assay, competition with immobilised ligand",1 µM,100%
O=C(c1ccc(Nc2nccc(-c3cc4ccccc4s3)n2)cc1)N1CCC(N2CCCC2)CC1,"binding, competition with immobilised ligand",1 µM,100%
